Only some compounds are listed: those with a hit (about 2.9% of all), similar ones and a draw of the others.
SIRT5 block = SIRT5 desuccinylase inhibitors, primary screen, biochemical, fluorescence imaging, single point, set 5 | NAD-dependent protein deacylase sirtuin-5, mitochondrial (Homo sapiens), Q9NXA8 | Purified SirT5, succinyl-peptide AMC, trypsin-coupled fluorescence | inhibition, % at 15 µM | 330,000 tested, 1.1% active; in the data active = inhibition above about 15%
E-selectin induc = E-selectin induction in HUVECs, primary screen, imaging, HUVEC, immunofluorescence imaging, single point; P16581; normalized: neutral wells 0, TNF-alpha wells 100; activation, % at 7.58 µM; 260,000 tested, 0.37% active;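 active = mean E-selectin-positive cell signal at least 10% of the positive control, reached in at least 60% of replicates, without over 20% cell loss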
Target sequence (P16581 whole entry, looked up): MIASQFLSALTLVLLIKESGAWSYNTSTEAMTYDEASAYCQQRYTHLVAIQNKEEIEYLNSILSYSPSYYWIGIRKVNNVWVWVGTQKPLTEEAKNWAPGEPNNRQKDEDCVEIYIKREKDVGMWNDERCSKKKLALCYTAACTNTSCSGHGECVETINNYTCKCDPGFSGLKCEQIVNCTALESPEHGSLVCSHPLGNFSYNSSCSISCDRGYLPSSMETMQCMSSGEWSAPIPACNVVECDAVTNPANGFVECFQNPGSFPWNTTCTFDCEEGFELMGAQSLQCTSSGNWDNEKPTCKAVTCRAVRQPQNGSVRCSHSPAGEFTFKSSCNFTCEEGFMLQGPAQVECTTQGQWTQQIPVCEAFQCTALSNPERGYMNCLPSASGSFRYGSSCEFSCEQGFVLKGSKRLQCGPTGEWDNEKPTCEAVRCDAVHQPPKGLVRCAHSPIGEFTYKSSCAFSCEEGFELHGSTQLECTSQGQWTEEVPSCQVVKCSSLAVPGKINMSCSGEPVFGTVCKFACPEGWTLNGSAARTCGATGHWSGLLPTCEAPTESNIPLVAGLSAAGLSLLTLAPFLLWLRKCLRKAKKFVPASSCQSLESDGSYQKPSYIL
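Test system: HUVEC | Signal: Immunofluorescence imaging | Read-out: Percent E-selectin-positive cells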
DENV2 CPE rescue = inhibitors of DENV2 cytopathic effect, primary screen, cell-based, plate reader, single concentration | CPE inhibition, % at 9.99 µM | 350,000 tested, 1.7% active | DENV2-infected cells, cytopathic effect rescue; in the data active = CPE inhibition above about 20%, passing the limit was not always enough; tested in BHK-21 cells;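 note: 0% = median of neutral control wells and 100% = median of positive control wells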
The depositor's hits bear a star.

For Cc1ccsc1-c1ccnc(-n2cccc2)n1 the results were E-selectin induc -2.
CC(=O)Nc1ncc2c(n1)CC(c1ccco1)CC2=O (stereo not drawn) was read as SIRT5 block 16*.
For O=C(NCCCN1CCOCC1)[C@H]1[C@H](CO)[C@H]2Cn3c(cccc3=O)[C@@H]1N2C(=O)NC1CCCC1 the results were SIRT5 block 8, E-selectin induc 0 and DENV2 CPE rescue -8.
For C[C@H]1CN([C@@H](C)CO)C(=O)c2cc(NS(=O)(=O)c3ccc(F)cc3)ccc2O[C@H]1CN(C)S(=O)(=O)c1ccc(F)cc1 the results were SIRT5 block 1, E-selectin induc 0 and DENV2 CPE rescue -2.
Screening CN1C(=O)c2cc(NC(=O)c3cnccn3)ccc2OC[C@H]2O[C@@H](CC(=O)O)CC[C@H]21 returned SIRT5 block -4, E-selectin induc 2 and DENV2 CPE rescue 12.
For COC(=O)c1cn(C(=O)c2ccc(OC)c(OC)c2)c2ccccc12 the results were SIRT5 block 4, E-selectin induc 2 and DENV2 CPE rescue 26*.
Screening O=C(O)/C=C/C(=O)N1Cc2cc3ccccc3nc2C1 returned SIRT5 block 5 and DENV2 CPE rescue -3.
CNC(=O)C(C)c1ncc(C(F)(F)F)cc1Cl (stereo not drawn) was read as SIRT5 block -3 and DENV2 CPE rescue -1.
O=C(NC1CCCC1)N1CC(=O)N2[C@H](CO)[C@@H](c3ccc(-c4cccnc4)cc3)[C@H]2C1 was read as SIRT5 block -6, E-selectin induc 0 and DENV2 CPE rescue -6.
C[C@@H]1CN([C@@H](C)CO)C(=O)c2cc(NC(=O)Nc3ccc4c(c3)OCO4)ccc2O[C@@H]1CN(C)C(=O)Nc1ccc(C(F)(F)F)cc1 was read as SIRT5 block 16*, E-selectin induc 1 and DENV2 CPE rescue 2.
COc1cccc(CN(C)CC(=O)Nc2cccc(C(F)(F)F)c2)c1OC was read as SIRT5 block -3, E-selectin induc 2 and DENV2 CPE rescue 0.
CC(=O)C1=C(C)N(Cc2ccc(Cl)cc2)C(=S)NC1c1ccccc1 (stereo not drawn) was read as SIRT5 block 1, E-selectin induc 1 and DENV2 CPE rescue 15.
Screening C[C@@H]1CN([C@H](C)CO)C(=O)Cc2cc(NS(C)(=O)=O)ccc2O[C@H]1CN(C)Cc1ccc(C(F)(F)F)cc1 returned SIRT5 block 7, E-selectin induc 0 and DENV2 CPE rescue -6.
For CCOc1ccc(CC(=O)Nc2c(C(N)=O)oc3ccc(Br)cc23)cc1OCC the results were SIRT5 block -9 and DENV2 CPE rescue 1.
For C=CCOc1ccc(/C=N/Nc2ccccn2)cc1OC the results were SIRT5 block -5, E-selectin induc 0 and DENV2 CPE rescue -7.
Screening Cc1ccc(S(=O)(=O)Nc2ccc3c(c2)C(=O)N([C@@H](C)CO)C[C@@H](C)[C@@H](CN(C)S(=O)(=O)c2cccs2)OCCCC[C@@H](C)O3)cc1 returned SIRT5 block 5, E-selectin induc 4 and DENV2 CPE rescue 40*.
`C[C@@H]1CN([C@@H](C)CO)C(=O)c2cccc(NC(=O)c3nc4ccccc4s3)c2O[C@@H]1CN(C)S(=O)(=O)c1ccccc1` gave SIRT5 block 5, E-selectin induc 0 and DENV2 CPE rescue -10.
Screening CN1CCCCN2[C@H](CO)[C@@H](c3ccc(-c4ccc(F)cc4)cc3)[C@@H]2C1 returned SIRT5 block 11, E-selectin induc 0 and DENV2 CPE rescue 61*.
`COc1cccc(S(=O)(=O)N(C)C[C@@H]2Oc3cc(C4=CCCC4)ccc3S(=O)(=O)N([C@H](C)CO)C[C@@H]2C)c1` gave SIRT5 block -6, E-selectin induc 0 and DENV2 CPE rescue 11.
`C[C@H](O)[C@@H]1C(=O)N2CCc3c([nH]c4ccccc34)[C@@H]2C[C@@H]1N(C)C(=O)Nc1ccc(Br)cc1` gave SIRT5 block -2, E-selectin induc 0 and DENV2 CPE rescue -10.
`COc1ccc2c3c([nH]c2c1)[C@@H](CO)N(C(=O)C1CC1)CC31CN(C(=O)c2ccncc2)C1` gave SIRT5 block 1, E-selectin induc 0 and DENV2 CPE rescue 6.
`COc1ccc(S(=O)(=O)Nc2ccc3c(c2)C(=O)N([C@H](C)CO)C[C@H](C)[C@H](CN(C)Cc2ccc4c(c2)OCO4)O3)cc1` gave SIRT5 block 16*, E-selectin induc 0 and DENV2 CPE rescue 13.
`O=C(Cc1cccnc1)N[C@@H]1CC[C@@H](CCNS(=O)(=O)c2ccccc2Cl)O[C@H]1CO` gave SIRT5 block 8, E-selectin induc 0 and DENV2 CPE rescue 4.
For CC12CCC(C)(c3nc4ccccc4nc31)C2(C)C the results were SIRT5 block -3 and DENV2 CPE rescue -2.
`COc1ccc(S(=O)(=O)Nc2ccc3c(c2)C(=O)N([C@H](C)CO)C[C@H](C)[C@@H](CN(C)Cc2ccc4c(c2)OCO4)O3)cc1` gave SIRT5 block -3, E-selectin induc 0 and DENV2 CPE rescue 1.
Screening C[C@H]1CN([C@@H](C)CO)C(=O)c2cccc(NC(=O)Nc3ccc4c(c3)OCO4)c2O[C@H]1CN(C)Cc1ccc(C(F)(F)F)cc1 returned SIRT5 block 8, E-selectin induc 1 and DENV2 CPE rescue 1.
Screening COC(=O)C1(Cc2cc(-c3ccc(OC)cc3OC)no2)CCN(C(=O)OC(C)(C)C)CC1 returned SIRT5 block 34*, E-selectin induc 0 and DENV2 CPE rescue -1.
`O=C(CN1C(=O)NC2(CCCC2)C1=O)N1CCN(c2ccccc2O)CC1` gave SIRT5 block 18*, E-selectin induc -1 and DENV2 CPE rescue 4.
Screening COc1ccc2c3c([nH]c2c1)[C@H](CO)N(C(=O)c1ccccc1)CC31CN(C)C1 returned E-selectin induc 0 and DENV2 CPE rescue inconclusive.
For N#C[C@@H]1[C@H](c2ccc(C#Cc3ccccc3F)cc2)[C@H](CO)N1C(=O)C1CCC1 the results were SIRT5 block 3, E-selectin induc 0 and DENV2 CPE rescue 102*.
Screening C[C@H]1CN([C@@H](C)CO)C(=O)c2cc(-c3ccccc3)cnc2O[C@@H]1CN(C)C(=O)Nc1ccc2c(c1)OCO2 returned SIRT5 block 9.5*, E-selectin induc 0 and DENV2 CPE rescue -9.
Screening C[C@@H]1CN([C@@H](C)CO)C(=O)c2cc(NS(C)(=O)=O)ccc2O[C@@H]1CN(C)Cc1ccc2c(c1)OCO2 returned SIRT5 block -1, E-selectin induc 0 and DENV2 CPE rescue 6.
COc1ccc(CC(=O)NCC2CCCN(Cc3cc(OC)cc(OC)c3)C2)cc1 (stereo not drawn) was read as SIRT5 block 0, E-selectin induc 0 and DENV2 CPE rescue -3.
For COc1ccc(C(=O)Nc2ccc(N3CCN(C(C)=O)CC3)cc2)cc1[N+](=O)[O-] the results were SIRT5 block 0, E-selectin induc 0 and DENV2 CPE rescue inconclusive.

Compound activity deposited in PubChem by Broad Institute.
